Bioassay records deposited in PubChem by several laboratories.
This is a sample that favours compounds with a hit; in the whole collection about 4.3% have one here.
RBBP9 inhibitor: human RBBP9 inhibitors, primary screen, biochemical, fluorescence polarization, FP-Rh probe, HTS. recombinant RBBP9. inhibition, % at 7.94 µM. AID 1515, 2009. 220,000 tested, 0.2% active. Serine hydrolase RBBP9 (Homo sapiens), O75884;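 active = inhibition above the campaign mean of all tested compounds plus 3 SD, cut at about 14% in these data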;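 also: plate controls were DMSO wells with RBBP9 for no effect and wells lacking RBBP9 protein for full effect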
Target sequence (O75884 whole entry, looked up): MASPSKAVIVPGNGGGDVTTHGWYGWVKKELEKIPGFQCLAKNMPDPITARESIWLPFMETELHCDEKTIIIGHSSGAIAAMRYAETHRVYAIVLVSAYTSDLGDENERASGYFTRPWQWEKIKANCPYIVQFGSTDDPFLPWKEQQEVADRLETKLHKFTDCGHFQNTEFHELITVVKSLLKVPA
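System: RBBP9 protein | Quantity: 2.5 µM RBBP9 dispensing solution, before mixing | Reagent: FP-Rh probe, 375 nM dispensing solution | Timing: Enzyme-compound preincubation 30 min, then probe labeling 45 min, 25 °C | Measured by: Fluorescence polarization | Read-out: % inhibition | Replication: One well per compound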
Rin1 Abl inh: inhibitors of Rin1-Abl protein binding, primary screen, biochemical, TR-FRET | Tyrosine-protein kinase ABL1 (Homo sapiens) + Ras and Rab interactor 1 (Homo sapiens), … | 360,000 tested, 0.4% active | inhibition, % at 7.35 µM | AID 588664, 2011; in the data active = inhibition above about 5%, passing the limit was not always enough
PREPL inh: PREPL enzyme inhibitors, primary screen, biochemical, fluorescence polarization | Prolyl endopeptidase-like (Homo sapiens), Q4J6C6 | recombinant PREPL, fluorescence polarization activity-based probe | inhibition, % at 5.96 µM | 320,000 tested, 0.68% active; in the data active = inhibition above about 43%;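 also: 0% = enzyme with DMSO and 100% = wells lacking enzyme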
UBC13 inh: UBC13 polyubiquitin chain formation inhibitors, primary screen, biochemical, TR-FRET, uHTS | Ubiquitin-conjugating enzyme E2 N (Homo sapiens), P61088 | inhibition, % at 20 µM | 330,000 tested, 0.47% active; in the data active = inhibition above about 45%, passing the limit was not always enough
SUMO HTRF inh: inhibitors of in vitro SUMOylation cascade, primary screen, biochemical, HTRF, uHTS. 290,000 tested, 0.36% active. inhibition, % at 35 µM. HTRF SUMOylation assay, SAE1/SAE2 + UBC9; in the data active = inhibition above about 50%, passing the limit was not always enough
Target sequence (P63279 whole entry, looked up): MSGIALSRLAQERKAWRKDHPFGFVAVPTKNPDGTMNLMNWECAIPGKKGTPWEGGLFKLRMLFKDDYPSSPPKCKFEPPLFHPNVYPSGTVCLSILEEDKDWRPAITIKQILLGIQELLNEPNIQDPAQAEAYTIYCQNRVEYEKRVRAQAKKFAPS
ALR inh: inhibitors of human ALR sulfhydryl oxidase, primary screen, biochemical, H2O2 detection, HRP-luminol luminescence, single point. purified ALR, DTT oxidation. 290,000 tested, 3.8% active. inhibition, % (concentration not given with the values). AID 485317, 2010. FAD-linked sulfhydryl oxidase ALR (Homo sapiens), P55789;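 active = mean replicate inhibition above about 79%, with every replicate also reaching it, limit read from the data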
Casp3 counter: CASP3 inhibitor validation, counterassay for project on UBE2N polyubiquitination blockers, biochemical, one dose; shares compounds with UBC13 inh; Recombinant caspase-3, Caspase-Glo 3/7 luminescence, 60 min; inhibition, % at 20 µM; 1,400 tested, 4% active;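 active = mean inhibition across replicates above about 26%, limit read from the data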;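 also: plate controls were DMSO with caspase-3 for no effect and DMSO wells lacking enzyme for full effect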
Target sequence (P42574 whole entry, looked up): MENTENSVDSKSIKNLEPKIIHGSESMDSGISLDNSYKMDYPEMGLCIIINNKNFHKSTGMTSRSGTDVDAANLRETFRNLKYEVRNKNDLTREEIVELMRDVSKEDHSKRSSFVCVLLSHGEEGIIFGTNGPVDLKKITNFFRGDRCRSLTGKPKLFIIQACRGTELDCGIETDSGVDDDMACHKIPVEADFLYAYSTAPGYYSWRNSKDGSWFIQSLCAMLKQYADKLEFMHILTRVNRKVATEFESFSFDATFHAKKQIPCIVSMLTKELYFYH
UBC13 confirm: UBC13 polyubiquitination inhibitors, single-point retest, confirmation, biochemical, TR-FRET, single concentration. shares compounds with UBC13 inh. inhibition, % at 10 µM. 1,400 tested, 68% active. AID 488859, 2010; in the data active = inhibition above about 45%
Rin1 Abl conf: Rin1-Abl binding inhibitor retest, confirmation, biochemical, TR-FRET; shares compounds with Rin1 Abl inh; purified proteins; inhibition, % at 7.35 µM; 1,300 tested, 49% active
GFP quencher: GFP fluorescence inhibitors and quenchers, artefact control for Rin1-Abl interaction inhibitor project, biochemical. 1,300 tested, 8.5% active. inhibition, % at 6.75 µM. AID 602125, 2011. shares compounds with Rin1 Abl inh. inhibitors/quenchers counterscreen;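 also: ABL1-eGFP fusion protein alone without its partner RIN1-SBP; 0% = protein with vehicle and 100% = wells lacking protein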
GFP quench DR: GFP fluorescence inhibitors and quenchers, dose response, artefact control for Rin1-Abl interaction inhibitor project, biochemical. shares compounds with Rin1 Abl inh. 230 tested, under 10 active. AID 602182, 2012. GFP fluorescence interference/quenching counterscreen. IC50, µM; call rule not given here;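 also: ABL1-eGFP fusion protein alone without its RIN1 binding partner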
Numbers without * were called inactive. Rule as the data show it, unless noted: active = inhibition above about 6.5%; inactive = the rest.

What do the screens show for `Cc1ccc(N2C(=O)NC(=O)/C(=C/C=C/c3ccco3)C2=O)cc1`?
RBBP9 inhibitor: 2; Rin1 Abl inh: 6.2*; PREPL inh: 14; UBC13 inh: -29; SUMO HTRF inh: 14; ALR inh: 34; Rin1 Abl conf: 3; GFP quencher: 0

Results for O=C(O)c1c[nH]c2ccc(S(=O)(=O)N(CCCl)CCCl)cc12 ?
RBBP9 inhibitor: -1; Rin1 Abl inh: 1; PREPL inh: 9; UBC13 inh: 5; SUMO HTRF inh: -6; ALR inh: 2

Results for Cc1ccc(N2C(=O)NC(=O)/C(=C/c3ccoc3)C2=O)cc1 ?
RBBP9 inhibitor: -1; Rin1 Abl inh: 4; SUMO HTRF inh: 56*

Results for O=C(O)CCn1cc(C=C2C(=O)NC(=S)NC2=O)c(-c2cccc(Cl)c2)n1 ?
RBBP9 inhibitor: -12; Rin1 Abl inh: 2; PREPL inh: -4; UBC13 inh: 7; SUMO HTRF inh: 19

Results for O=c1c2ccccc2nc(CSc2ncnc3nc[nH]c23)n1-c1ccccc1 ?
RBBP9 inhibitor: -7; Rin1 Abl inh: 7.6*; PREPL inh: -9; UBC13 inh: 4; SUMO HTRF inh: 6; ALR inh: -4; Rin1 Abl conf: -1; GFP quencher: -1

How did CCOC(=O)CNC(=O)N1Cc2ccc(Br)cc2-n2nncc2C1 do in these assays?
Rin1 Abl inh: 7

How did COc1ccc(-n2nnnc2C(C2CC2)N2CCC(n3c(=O)[nH]c4ccccc43)CC2)cc1 (centres undefined) do in these assays?
Rin1 Abl inh: 20*; Rin1 Abl conf: 24*; GFP quencher: 0; GFP quench DR: >67

How did Cc1[nH]c2ccccc2c1CCN do in these assays?
RBBP9 inhibitor: -11; Rin1 Abl inh: -1; PREPL inh: 18; UBC13 inh: 2; ALR inh: 16

Results for CN1[C@@H]2CC[C@H]1CC(OC1c3ccccc3CCc3ccccc31)C2 (some centres undefined) ?
Rin1 Abl inh: 3; PREPL inh: 22; UBC13 inh: 58*; ALR inh: -3; Casp3 counter: -2; UBC13 confirm: 37

What do the screens show for `O=C(C(=O)N1CCOCC1)c1cn(Cc2ccccc2)c2ccccc12`?
RBBP9 inhibitor: -4; Rin1 Abl inh: 0; PREPL inh: 43; UBC13 inh: 45*; SUMO HTRF inh: 9; ALR inh: -6; Casp3 counter: 0; UBC13 confirm: 37

Results for O=C(CSC1c2ccccc2-c2ccccc21)N/N=C/c1ccc(C(=O)O)cc1 ?
RBBP9 inhibitor: -9; Rin1 Abl inh: -2; PREPL inh: -6; UBC13 inh: 2; SUMO HTRF inh: -9; ALR inh: -5

What do the screens show for `CSCCC(c1nnnn1C(C)(C)C)N1CCC2(CC1)C(=O)NCN2c1ccccc1` (centres undefined)?
Rin1 Abl inh: 4

What do the screens show for `COC(=O)C1=C(c2ccc(F)cc2OCc2ccccc2)C[C@@H]2CC[C@H]1N2C(=O)NC1CCN(Cc2ccccc2)CC1`?
Rin1 Abl inh: 4; PREPL inh: 27; UBC13 inh: 51*; ALR inh: -6; Casp3 counter: -3; UBC13 confirm: 38

Results for Cc1ccc(-n2nc(C)c(C3C(C#N)=C(N)Oc4c3c(=O)oc3ccccc43)c2Cl)cc1 (centres undefined) ?
RBBP9 inhibitor: -5; SUMO HTRF inh: -22

What do the screens show for `CCc1ccc(N2C(=O)CC(=O)NC2=O)cc1`?
Rin1 Abl inh: 3; PREPL inh: 4; UBC13 inh: -7; SUMO HTRF inh: 6; ALR inh: 2

How did CC(Cc1ccccc1)NC(=O)c1ccc(N)cc1 (centres undefined) do in these assays?
Rin1 Abl inh: -1; PREPL inh: -3; UBC13 inh: -3; SUMO HTRF inh: 11; ALR inh: -14

How did O=c1[nH]c2ccccc2n1C1CCN(C(c2nnnn2-c2ccc3c(c2)OCCO3)C2CC2)CC1 (centres undefined) do in these assays?
Rin1 Abl inh: 17*; Rin1 Abl conf: 20*; GFP quencher: 1; GFP quench DR: >68

What do the screens show for `O=[N+]([O-])c1ccc(C2[C@H]3C(c4ccccc4)=NC4(CCCCC4)N23)cc1` (some centres undefined)?
RBBP9 inhibitor: -7; Rin1 Abl inh: 2; PREPL inh: -1; UBC13 inh: -14; SUMO HTRF inh: -9; ALR inh: -3

What do the screens show for `C=C1C(=O)OC2CC3(C)OC3C3OC3C3=CC(OC3=O)C12` (centres undefined)?
Rin1 Abl inh: 1

Results for COc1ccc2c(c1)NP(=S)(Oc1ccccc1)N2 (centres undefined) ?
RBBP9 inhibitor: 6; Rin1 Abl inh: 2; PREPL inh: 19; UBC13 inh: -4; SUMO HTRF inh: 53*; ALR inh: 98*

How did CC1CN=C(Nc2ccccc2)S1 (centres undefined) do in these assays?
RBBP9 inhibitor: 4; Rin1 Abl inh: 2; PREPL inh: 16; UBC13 inh: -1; SUMO HTRF inh: 9; ALR inh: -2
